Experimental data reported in ChEMBL document CHEMBL4251664, “Biocompatible Boron-Containing Prodrugs of Belinostat for the Potential Treatment of Solid Tumors” (ACS Med Chem Lett, 2018).

What was measured:
[1] = test system: HeLa; test: Prodrug conversion in human HeLa cells assessed as (E)-4-((3-(3-(N-phenylsulfamoyl)phenyl)acrylamidooxy)methyl)phenylboronic acid level after 2 days by UHPLC-MS/MS analysis; format: ADME, cell-based; conditions: 48 h
In short: (§1)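 MDA-MB-231 or HeLa cells were incubated with the pinacol boronate prodrug, and culture medium was sampled daily from day 1 to day 6. The prodrug, boronic acid forms and belinostat were separated, identified and quantified by HPLC coupled to an Orbitrap mass spectrometer. Results are in ng/mL as mean ± SEM of triplicate experiments.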

[2] = test system: MDA-MB-231; test: Prodrug conversion in human MDA-MB-231 cells assessed as (E)-4-((3-(3-(N-phenylsulfamoyl)phenyl)acrylamidooxy)methyl)phenylboronic acid level after 5 days by UHPLC-MS/MS analysis; format: ADME, cell-based; conditions: mda-mb-231, 120 h; in short: as §1
[3] = test system: HeLa; test: Antiproliferative activity against human HeLa cells after 72 hrs by resazurin dye based fluorescence assay; format: functional, cell-based
[4] = test system: MCF7; test: Antitumor activity against human MCF7 cells implanted in ovariectomized nu/nu mouse assessed as tumor growth inhibition at 10 mg/kg, sc administered once daily for 22 days measured post last dose relative to control; format: functional; conditions: 528 h, read-out: TGI
[5] = test system: MDA-MB-231; test: Prodrug conversion in human MDA-MB-231 cells assessed as (E)-4-((3-(3-(N-phenylsulfamoyl)phenyl)acrylamidooxy)methyl)phenylboronic acid level after 2 days by UHPLC-MS/MS analysis; format: ADME, cell-based; conditions: mda-mb-231, 48 h; in short: as §1
[6] = test system: HeLa; test: Prodrug conversion in human HeLa cells assessed as (E)-4-((3-(3-(N-phenylsulfamoyl)phenyl)acrylamidooxy)methyl)phenylboronic acid level after 4 days by UHPLC-MS/MS analysis; format: ADME, cell-based; conditions: 96 h; in short: as §1
[7] = test system: HeLa; test: Prodrug conversion in human HeLa cells assessed as belinostat level after 2 days by UHPLC-MS/MS analysis; format: ADME, cell-based; conditions: 48 h; in short: as §1
[8] = test system: MDA-MB-231; test: Antiproliferative activity against human MDA-MB-231 cells after 72 hrs by resazurin dye based fluorescence assay; format: functional, cell-based; conditions: MDA-MB-231, 72 h
[9] = test system: HeLa; test: Prodrug conversion in human HeLa cells assessed as belinostat level after 4 days by UHPLC-MS/MS analysis; format: ADME, cell-based; conditions: 96 h; in short: as §1
[10] = test system: MCF-10A; test: Cytotoxicity against human MCF10A cells assessed as reduction in cell proliferation at 10 uM after 72 hrs by resazurin dye based fluorescence assay
[11] = target: T1, Protein deacetylase HDAC6 (Homo sapiens, UniProt Q9UBN7); test: Inhibition of human HDAC6 using RHKK(Ac)AMC as substrate
T1 sequence (Q9UBN7 whole entry): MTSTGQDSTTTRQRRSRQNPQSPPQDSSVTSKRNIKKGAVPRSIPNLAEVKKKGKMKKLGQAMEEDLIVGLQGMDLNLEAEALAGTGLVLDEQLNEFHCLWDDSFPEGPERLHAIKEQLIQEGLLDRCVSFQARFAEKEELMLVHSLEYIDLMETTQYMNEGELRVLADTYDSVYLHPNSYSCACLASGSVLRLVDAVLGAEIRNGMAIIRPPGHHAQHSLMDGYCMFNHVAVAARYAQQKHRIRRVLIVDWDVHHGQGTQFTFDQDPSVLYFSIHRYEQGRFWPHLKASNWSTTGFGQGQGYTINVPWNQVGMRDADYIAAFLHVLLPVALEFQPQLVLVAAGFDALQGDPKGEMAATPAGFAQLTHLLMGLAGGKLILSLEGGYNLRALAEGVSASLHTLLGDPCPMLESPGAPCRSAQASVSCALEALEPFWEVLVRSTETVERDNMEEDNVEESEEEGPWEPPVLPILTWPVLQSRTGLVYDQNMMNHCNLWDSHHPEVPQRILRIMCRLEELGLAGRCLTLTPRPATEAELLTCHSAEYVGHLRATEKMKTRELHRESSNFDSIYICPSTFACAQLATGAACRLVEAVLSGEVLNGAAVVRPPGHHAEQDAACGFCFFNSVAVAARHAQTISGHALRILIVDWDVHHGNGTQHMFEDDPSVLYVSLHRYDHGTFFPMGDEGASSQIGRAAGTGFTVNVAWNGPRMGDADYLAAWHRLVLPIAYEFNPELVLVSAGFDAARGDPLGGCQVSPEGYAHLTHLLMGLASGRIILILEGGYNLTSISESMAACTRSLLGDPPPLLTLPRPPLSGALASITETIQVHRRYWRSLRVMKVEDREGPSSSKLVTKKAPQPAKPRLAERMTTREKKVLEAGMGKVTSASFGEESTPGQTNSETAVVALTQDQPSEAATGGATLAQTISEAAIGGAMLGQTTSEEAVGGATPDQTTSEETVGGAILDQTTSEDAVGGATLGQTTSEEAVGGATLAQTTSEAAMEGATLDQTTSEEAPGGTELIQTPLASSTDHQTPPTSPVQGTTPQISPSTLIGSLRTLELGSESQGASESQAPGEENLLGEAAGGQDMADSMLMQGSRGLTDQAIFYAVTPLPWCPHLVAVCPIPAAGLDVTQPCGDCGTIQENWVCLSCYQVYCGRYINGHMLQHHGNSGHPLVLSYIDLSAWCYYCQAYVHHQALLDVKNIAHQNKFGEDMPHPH

[12] = Drug uptake in tumor of ovariectomized nu/nu mouse implanted with human MCF7 cells assessed as belinostat level at 10 mg/kg, sc administered once daily for 22 days measured post last dose by HPLC-MS/MS analysis; format: ADME, organism-based, Neoplasm; conditions: in vivo, 528 h
In short: (§2)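 After 22 days of 10 mg/kg/day subcutaneous dosing in MCF-7 xenograft mice, animals were sacrificed. Tumours were excised, homogenized and extracted, then analysed by HPLC–MS/MS for belinostat and the free boronic acid. Results are expressed as ng/g tissue.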

[13] = Drug uptake in tumor of ovariectomized nu/nu mouse implanted with human MCF7 cells assessed as (E)-4-((3-(3-(N-phenylsulfamoyl)phenyl)acrylamidooxy)methyl)phenylboronic acid level at 10 mg/kg, sc administered once daily for 22 days measured post last dose by HPLC-MS/MS analysis; format: ADME, organism-based, Neoplasm; conditions: in vivo, 528 h; in short: as §2

For `CC1(C)OB(c2ccc(CONC(=O)/C=C/c3cccc(S(=O)(=O)Nc4ccccc4)c3)cc2)OC1(C)C`, which Drug metabolism [1] is on record?
The Drug metabolism was 147.4 ng/mL.

And the Drug metabolism [2]?
Its Drug metabolism is 145.8 ng/mL.

What about the IC50 [3] of the same compound?
Its IC50 is 273 nM.

What about the inhibition in vivo at 10 mg/kg [4] of the same compound?
The inhibition in vivo at 10 mg/kg was 85.4%.

And the Drug metabolism [5]?
The Drug metabolism was 268.5 ng/mL.

And the Drug metabolism [6]?
Its Drug metabolism is 107 ng/mL.

And the Drug metabolism [7]?
Its Drug metabolism is 6.6 ng/mL.

What about the IC50 [8] of the same compound?
Its IC50 is 303 nM.

What about the Drug metabolism [9] of the same compound?
Its Drug metabolism is 7.8 ng/mL.

What about the Activity [10] of the same compound?
The Activity was “Non-Toxic”.

What about the EC50 [11] of the same compound?
The EC50 was 20200 nM.

What about the Drug uptake [12] of the same compound?
Its Drug uptake is 57 ng/g.

What about the Drug uptake [13] of the same compound?
The Drug uptake was 51 ng/g.
